The source made the active and inactive calls.
How the values were obtained:
[1] = target: Voltage-gated inwardly rectifying potassium channel KCNH2 (Homo sapiens, UniProt Q12809); experiment: Inhibition of human ERG
L-type calcium channel = L-type calcium channel (Homo sapiens, UniProt O60840+Q01668+Q13698+Q13936); experiment: Inhibition of L-type calcium channel (unknown origin) at 1 uM relative to control; format: protein assay
[2] = Drug uptake in brain of rat model of complete Freund's adjuvant-induced inflammatory pain at 30 mg/kg, po after 1 hr; format: ADME, organism-based; settings: read-out: Drug uptake
How it was run: (§1)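 In separate studies, drug levels in plasma, brain and spinal cord were measured in rats after a 30 mg/kg p.o. dose, sampled at 1 h or 2 h.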

[3] = AUClast in rat at 6 mg/kg, po; format: ADME, organism-based; parameters: dose 6 mg/kg, route oral, time 0 - last; settings: in vivo
How it was run: (§2)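 Rat PK: oral and intravenous dosing of the same compound in 20% hydroxypropyl-β-cyclodextrin, at 10.0/2.0 or 6.0/1.2 mg/kg po/iv.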

[4] = target: T1, Voltage-dependent N-type calcium channel subunit alpha-1B (Homo sapiens, UniProt Q00975); experiment: Inhibition of Cav2.2 (unknown origin) expressed in HEK293 cells assessed as decrease in KCl depolarization-induced Ca2+ influx measured for 5 mins by fluorescence based FDSS assay; format: cell-based
Target sequence in this assay (Q00975 whole entry): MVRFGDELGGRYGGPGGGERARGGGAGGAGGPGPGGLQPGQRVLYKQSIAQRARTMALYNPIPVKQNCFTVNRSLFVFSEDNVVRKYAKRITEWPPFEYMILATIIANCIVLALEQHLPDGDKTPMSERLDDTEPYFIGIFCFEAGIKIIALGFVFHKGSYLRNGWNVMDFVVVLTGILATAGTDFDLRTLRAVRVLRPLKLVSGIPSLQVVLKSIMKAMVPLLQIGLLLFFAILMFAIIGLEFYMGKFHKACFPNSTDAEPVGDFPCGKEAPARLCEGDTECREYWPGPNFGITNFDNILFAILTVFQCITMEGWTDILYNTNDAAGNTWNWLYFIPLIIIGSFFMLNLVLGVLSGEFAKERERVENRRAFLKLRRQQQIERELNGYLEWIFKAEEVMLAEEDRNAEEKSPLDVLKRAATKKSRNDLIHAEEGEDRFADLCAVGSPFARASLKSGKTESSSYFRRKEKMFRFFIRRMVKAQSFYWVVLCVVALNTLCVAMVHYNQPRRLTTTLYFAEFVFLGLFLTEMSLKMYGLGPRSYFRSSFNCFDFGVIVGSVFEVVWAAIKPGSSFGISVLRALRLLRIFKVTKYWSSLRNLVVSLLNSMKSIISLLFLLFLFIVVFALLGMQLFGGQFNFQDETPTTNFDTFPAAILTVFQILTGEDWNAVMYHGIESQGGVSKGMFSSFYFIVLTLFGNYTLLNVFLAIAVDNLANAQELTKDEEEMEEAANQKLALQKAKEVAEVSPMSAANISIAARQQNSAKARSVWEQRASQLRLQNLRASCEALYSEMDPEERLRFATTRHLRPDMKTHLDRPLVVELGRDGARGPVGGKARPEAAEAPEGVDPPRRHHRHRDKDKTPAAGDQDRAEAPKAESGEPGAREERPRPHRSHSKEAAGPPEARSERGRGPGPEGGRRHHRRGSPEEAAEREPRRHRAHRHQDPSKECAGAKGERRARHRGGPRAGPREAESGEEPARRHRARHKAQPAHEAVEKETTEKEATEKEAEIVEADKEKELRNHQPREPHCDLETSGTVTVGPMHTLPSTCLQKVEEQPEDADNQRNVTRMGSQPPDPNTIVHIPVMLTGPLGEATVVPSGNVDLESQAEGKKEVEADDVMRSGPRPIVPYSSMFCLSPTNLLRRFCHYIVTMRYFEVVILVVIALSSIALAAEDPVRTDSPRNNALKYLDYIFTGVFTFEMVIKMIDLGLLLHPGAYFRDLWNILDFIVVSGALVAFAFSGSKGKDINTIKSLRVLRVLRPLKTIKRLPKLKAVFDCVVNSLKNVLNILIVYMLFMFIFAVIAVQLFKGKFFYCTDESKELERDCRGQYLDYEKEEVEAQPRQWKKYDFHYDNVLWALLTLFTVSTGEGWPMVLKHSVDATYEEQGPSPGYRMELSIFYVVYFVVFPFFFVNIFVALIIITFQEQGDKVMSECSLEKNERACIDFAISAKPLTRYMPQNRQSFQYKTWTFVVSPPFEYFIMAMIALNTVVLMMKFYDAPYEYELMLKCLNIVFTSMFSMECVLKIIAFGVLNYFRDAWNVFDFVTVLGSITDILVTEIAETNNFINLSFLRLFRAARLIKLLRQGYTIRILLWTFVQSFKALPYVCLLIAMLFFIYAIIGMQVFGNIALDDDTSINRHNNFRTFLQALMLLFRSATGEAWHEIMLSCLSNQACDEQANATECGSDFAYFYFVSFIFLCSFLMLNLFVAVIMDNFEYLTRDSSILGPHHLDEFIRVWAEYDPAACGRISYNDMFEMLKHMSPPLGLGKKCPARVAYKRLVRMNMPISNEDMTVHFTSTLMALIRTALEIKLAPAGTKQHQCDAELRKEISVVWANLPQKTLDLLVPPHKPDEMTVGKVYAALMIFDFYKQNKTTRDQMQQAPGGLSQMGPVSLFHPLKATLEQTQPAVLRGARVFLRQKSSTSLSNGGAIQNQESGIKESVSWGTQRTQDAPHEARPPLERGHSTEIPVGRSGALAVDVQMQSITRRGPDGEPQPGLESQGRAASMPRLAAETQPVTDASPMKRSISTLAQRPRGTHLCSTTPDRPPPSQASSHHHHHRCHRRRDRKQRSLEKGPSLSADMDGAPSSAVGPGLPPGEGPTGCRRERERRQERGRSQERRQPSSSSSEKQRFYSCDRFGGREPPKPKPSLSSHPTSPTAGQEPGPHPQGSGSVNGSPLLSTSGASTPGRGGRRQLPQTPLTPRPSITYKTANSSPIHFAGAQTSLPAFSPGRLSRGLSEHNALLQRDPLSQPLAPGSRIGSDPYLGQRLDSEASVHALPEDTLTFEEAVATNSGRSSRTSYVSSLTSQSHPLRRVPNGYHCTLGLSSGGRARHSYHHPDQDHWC

[5] = Half life in rat at 1.2 mg/kg, iv; format: ADME, organism-based; settings: in vivo; how it was run: as §2
[6] = Oral bioavailability in rat at 6 mg/kg; format: ADME, organism-based; settings: in vivo; how it was run: as §2
[7] = target: T1, Voltage-dependent N-type calcium channel subunit alpha-1B; experiment: Inhibition of low frequency stimulation-induced Cav2.2 (unknown origin) expressed in HEK293 cells at -80 mV holding membrane potential by automated patch clamp assay; format: cell-based
Target sequence in this assay (Q00975 whole entry): as above

[8] = target: T1, Voltage-dependent N-type calcium channel subunit alpha-1B; experiment: Inhibition of high frequency stimulation-induced Cav2.2 (unknown origin) expressed in HEK293 cells at -80 mV holding membrane potential by automated patch clamp assay; format: cell-based
Target sequence in this assay (Q00975 whole entry): as above

Rattus norvegicus [9] = experiment: Antiinflammatory activity in rat model of complete Freund's adjuvant-induced inflammatory pain assessed as reduction in thermal hyperalgesia by measuring radiant heat latency at 30 mg/kg, po measured after 180 mins post dose; format: functional, organism-based
How it was run: (§3)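 CFA rats were confirmed thermally hypersensitive by radiant heat latency (75% cut-off) on test day. They were then dosed p.o. at 2.5 mL/kg with 30 mg/kg in 10% NMP/20% Solutol, or vehicle alone. Paw withdrawal latency to radiant heat was read at 30, 60, 120, 180 and 300 min post-dose. One-way ANOVA with Dunnett's post test.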

[10] = Cmax in rat at 6 mg/kg, po; format: ADME, organism-based; parameters: dose 6 mg/kg, route oral; settings: in vivo; how it was run: as §2
[11] = Plasma concentration in rat model of complete Freund's adjuvant-induced inflammatory pain at 30 mg/kg, po after 1 hr; format: ADME, organism-based; how it was run: as §1
[12] = Clearance in rat at 6 mg/kg, po or 1.2 mg/kg, iv; format: ADME, organism-based; settings: in vivo; how it was run: as §2
Rattus norvegicus [13] = experiment: Antiinflammatory activity in rat model of complete Freund's adjuvant-induced inflammatory pain assessed as reduction in thermal hyperalgesia by measuring radiant heat latency at 30 mg/kg, po measured after 30 mins post dose; format: functional, organism-based; how it was run: as §3
[14] = Drug uptake in spinal cord of rat model of complete Freund's adjuvant-induced inflammatory pain at 30 mg/kg, po after 1 hr; format: ADME, organism-based; settings: read-out: Drug uptake; how it was run: as §1
[15] = Volume of distribution at steady state in rat at 6 mg/kg, po or 1.2 mg/kg, iv; format: ADME, organism-based; settings: in vivo, read-out: Vdss; how it was run: as §2
[16] = Cmax in rat at 10 mg/kg, po; format: ADME, organism-based; parameters: dose 10 mg/kg, route oral; settings: in vivo; how it was run: as §2
[17] = Oral bioavailability in rat at 10 mg/kg; format: ADME, organism-based; settings: in vivo; how it was run: as §2
[18] = Metabolic stability of human liver microsomes assessed as parent compound remaining after 10 mins; format: ADME, microsome; settings: read-out: Stability
[19] = Drug uptake in brain of rat model of complete Freund's adjuvant-induced inflammatory pain at 30 mg/kg, po after 2 hrs; format: ADME, organism-based; settings: read-out: Drug uptake; how it was run: as §1
[20] = Half life in rat at 2 mg/kg, iv; format: ADME, organism-based; settings: in vivo; how it was run: as §2
[21] = Plasma concentration in rat model of complete Freund's adjuvant-induced inflammatory painat 30 mg/kg, po after 2 hrs; format: ADME, organism-based; how it was run: as §1
[22] = Metabolic stability of rat liver microsomes assessed as parent compound remaining after 10 mins; format: ADME, microsome; settings: read-out: Stability
Rattus norvegicus [23] = experiment: Antinociceptive activity in Sprague-Dawley rat model of CCI-induced neuropathic pain assessed as reduction in acetone-induced nocifensive response at 30 mg/kg, po measured after 3 hrs relative to control; format: functional
How it was run: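 CCI rats were given 30 mg/kg p.o. in 10% Solutol/20% HP-β-CD, or vehicle. Cold allodynia was scored as brisk hindpaw withdrawal to acetone applied to the affected paw, over five applications, before dosing and hourly for 3 h. Percent inhibition is relative to the time-zero responses. Two-way repeated-measures ANOVA with Bonferroni test.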

[24] = Volume of distribution at steady state in rat at 10 mg/kg, po or 2 mg/kg, iv; format: ADME, organism-based; settings: in vivo, read-out: Vdss; how it was run: as §2
[25] = Clearance in rat at 10 mg/kg, po or 2 mg/kg, iv; format: ADME, organism-based; settings: in vivo; how it was run: as §2
[26] = AUClast in rat at 10 mg/kg, po; format: ADME, organism-based; parameters: dose 10 mg/kg, time 0 - last, route oral; settings: in vivo; how it was run: as §2
[27] = target: T1, Voltage-dependent N-type calcium channel subunit alpha-1B; experiment: Inhibition of low frequency stimulation-induced Cav2.2 (unknown origin) expressed in HEK293 cells at 5 uM at -80 mV holding membrane potential by automated patch clamp assay relative to control; format: cell-based
How it was run: (§4)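 Automated whole-cell patch clamp (QPatch-HT) on HEK293 cells stably expressing Cav2.2. Each trial was the 4th train at each drug concentration. 60 μM CdCl2 set the 0% level, and vehicle-treated cells were used to correct for rundown.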
Target sequence in this assay (Q00975 whole entry, looked up): as the sequence (Q00975 whole entry) above

[28] = target: T1, Voltage-dependent N-type calcium channel subunit alpha-1B; experiment: Inhibition of high frequency stimulation-induced Cav2.2 (unknown origin) expressed in HEK293 cells at 5 uM at -80 mV holding membrane potential by automated patch clamp assay relative to control; format: cell-based; how it was run: as §4
Target sequence in this assay (Q00975 whole entry, looked up): as the sequence (Q00975 whole entry) above

Sequence of Voltage-gated inwardly rectifying potassium channel KCNH2 (Q12809 whole entry): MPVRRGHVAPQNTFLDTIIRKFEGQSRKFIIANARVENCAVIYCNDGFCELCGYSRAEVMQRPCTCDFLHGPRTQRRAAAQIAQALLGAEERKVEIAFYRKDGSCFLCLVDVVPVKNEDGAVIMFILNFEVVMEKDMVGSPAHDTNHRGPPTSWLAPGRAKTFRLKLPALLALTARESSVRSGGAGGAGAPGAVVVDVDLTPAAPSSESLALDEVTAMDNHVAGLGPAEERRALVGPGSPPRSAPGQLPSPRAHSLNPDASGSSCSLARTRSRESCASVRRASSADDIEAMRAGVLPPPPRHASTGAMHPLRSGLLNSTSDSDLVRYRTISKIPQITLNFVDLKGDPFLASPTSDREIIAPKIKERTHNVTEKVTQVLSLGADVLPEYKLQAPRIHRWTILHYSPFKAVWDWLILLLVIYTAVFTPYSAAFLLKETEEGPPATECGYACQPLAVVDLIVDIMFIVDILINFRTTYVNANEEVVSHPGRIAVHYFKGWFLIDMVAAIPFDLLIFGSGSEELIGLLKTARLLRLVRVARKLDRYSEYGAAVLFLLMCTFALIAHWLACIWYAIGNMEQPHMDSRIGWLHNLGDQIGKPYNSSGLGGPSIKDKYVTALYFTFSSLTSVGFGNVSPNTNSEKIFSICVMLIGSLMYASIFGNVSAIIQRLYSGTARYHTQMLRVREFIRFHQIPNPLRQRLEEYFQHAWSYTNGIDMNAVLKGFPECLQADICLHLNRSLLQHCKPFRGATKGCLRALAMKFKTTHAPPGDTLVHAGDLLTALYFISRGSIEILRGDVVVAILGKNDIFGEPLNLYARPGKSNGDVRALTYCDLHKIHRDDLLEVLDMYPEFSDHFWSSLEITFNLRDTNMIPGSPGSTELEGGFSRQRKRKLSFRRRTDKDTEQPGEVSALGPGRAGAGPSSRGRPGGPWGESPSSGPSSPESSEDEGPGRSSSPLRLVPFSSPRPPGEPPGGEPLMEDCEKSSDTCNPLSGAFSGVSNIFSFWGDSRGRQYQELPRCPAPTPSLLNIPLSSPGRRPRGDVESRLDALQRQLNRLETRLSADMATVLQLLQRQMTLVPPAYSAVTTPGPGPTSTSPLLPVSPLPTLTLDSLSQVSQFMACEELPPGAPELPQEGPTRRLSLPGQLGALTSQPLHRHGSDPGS

IC50 [4] [nM]	IC50 [7] [nM]	IC50 [8] [nM]	remaining at 10 min [18] [%]	remaining at 10 min [22] [%]	SMILES	further results
6	62	28	–	–	COc1ccccc1-n1nc(C2CC(C)(C)OC(C)(C)C2)cc1-c1csc(Cl)c1	IC50 [1]: 26 µM; inhibition at 1 µM (L-type calcium channel): 12%; concentration at 1 h [2]: 2200 nM; AUC(0-t) [3]: 2660 ng·h/mL; half-life [5]: 612 min; bioavailability [6]: 49%; Activity (Rattus norvegicus [9]): inactive; Cmax [10]: 369 ng/mL; concentration at 1 h [11]: 1100 nM; clearance [12]: 15.9 mL/min/kg; Activity (Rattus norvegicus [13]): Active; concentration at 1 h [14]: 1900 nM; Vd [15]: 10.2 L/kg
1	24	16	97	96	COc1ccccc1-n1nc(C2CC(C)(C)OC(C)(C)C2)cc1-c1ccc(Cl)cc1	IC50 [1]: 20 µM; Cmax [16]: 127 ng/mL; inhibition at 1 µM (L-type calcium channel): 0%; bioavailability [17]: 36%; Activity (Rattus norvegicus [9]): inactive; concentration at 2 h [19]: 1200 nM; half-life [20]: 924 min; concentration at 2 h [21]: 700 nM; Activity (Rattus norvegicus [13]): Active; inhibition in vivo at 30 mg/kg (Rattus norvegicus [23]): 51%; Vd [24]: 33.3 L/kg; clearance [25]: 37 mL/min/kg; AUC(0-t) [26]: 1500 ng·h/mL
3	–	–	96	37	COc1ccccc1-n1nc(C2=CC(C)(C)OC(C)(C)C2)cc1-c1ccc(Cl)cc1	–
5	200	44	–	–	CCOc1ccc(-c2cc(C3CC(C)(C)OC(C)(C)C3)nn2-c2ccccc2OC)cn1	–
–	–	–	58	4	COCCCc1cc(-c2ccc(Cl)cc2)n(-c2ccccc2OC)n1	inhibition [27]: 50%; inhibition [28]: 50%
7	–	–	66	21	COc1ccccc1-n1nc([C@@H]2CCO[C@H](C(C)C)C2)cc1-c1ccc(Cl)cc1 (relative stereo)	–
3	91	12	64	18	COc1ccccc1-n1nc([C@H]2C[C@@H](C)O[C@@H](C)C2)cc1-c1ccc(Cl)cc1	–
30	–	–	75	8	COc1ccccc1-n1nc(C2CCOCC2)cc1-c1ccc(Cl)cc1	–
2	150	55	98	21	COc1ccccc1-n1nc(C2CCOC(C)(C)C2)cc1-c1ccc(Cl)cc1 (stereo not given)	–
2	61	29	–	–	CCOc1ccc(-c2cc(C3CC(C)(C)OC(C)(C)C3)nn2-c2ccccc2OC)cc1	–
7	–	–	–	–	CC1(C)CC(c2cc(-c3ccc(Cl)cc3)n(-c3ccncc3)n2)CC(C)(C)O1	–
1	130	85	–	–	COc1ccccc1-n1nc(C2CC(C)(C)OC(C)(C)C2)cc1-c1ccc(C#N)cc1	–
1	590	100	–	–	CCN(CC)c1ccccc1-n1nc(C2CC(C)(C)OC(C)(C)C2)cc1-c1ccc(Cl)cc1	–
2	–	–	40	14	COc1ccccc1-n1nc(C2C[C@H](C)O[C@@H](C)C2)cc1-c1ccc(Cl)cc1 (relative stereo)	–
12	–	–	–	–	CC1(C)CC(c2cc(-c3ccc(Cl)cc3)n(-c3ccccn3)n2)CC(C)(C)O1	–
6	–	–	–	–	COc1ccccc1-n1nc(C2CC(C)(C)OC(C)(C)C2)cc1-c1ccc(C)nc1	–
20	–	–	26	14	COc1ccccc1-n1nc([C@@H]2CCO[C@@H](C(C)C)C2)cc1-c1ccc(Cl)cc1 (relative stereo)	–

SMILES	IC50 [4] [nM]	IC50 [7] [nM]	IC50 [8] [nM]	remaining at 10 min [18] [%]	remaining at 10 min [22] [%]	further results
COc1ccccc1-n1nc(C2CC(C)(C)OC(C)(C)C2)cc1-c1ccnc(Cl)c1	–	740	250	–	–	–
